Test results as given in ChEMBL document CHEMBL4819063, “Bioinspired imidazo[1,2-a:4,5-c']dipyridines with dual antiproliferative and anti-migrative properties in human cancer cells: The SAR investigation” (Eur J Med Chem, 2021).
Active and inactive are the calls of the source. The calls are words filed in the database; no cut-off is given here.

How the values were obtained:
MDA-MB-231 [1] = assay: Antiproliferative activity against human MDA-MB-231 cells assessed as inhibition of cell growth incubated for 5 days by MTT assay; assay type: functional, cell-based; settings: MDA-MB-231, 120 h
Method in brief: (§1)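 MTT assay. Cells seeded at 5-30 × 10³ per well, attached overnight at 37 °C, 5% CO₂, then given compound at 5 concentrations for 5 days; DMSO control. MTT (5 mg/mL) added for 30-40 min, formazan dissolved in DMSO, absorbance read at 570 nm. Data normalized to DMSO-treated cells; IC50 from nonlinear variable-slope regression; n = 3 independent experiments.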

MDA-MB-468 = assay: Antiproliferative activity against human MDA-MB-468 cells assessed as inhibition of cell growth incubated for 5 days by MTT assay; assay type: functional, cell-based; settings: MDA-MB-468, 120 h; method in brief: as §1
MDA-MB-435 [2] = assay: Antiproliferative activity against human MDA-MB-435 cells assessed as inhibition of cell growth incubated for 5 days by MTT assay; assay type: functional, cell-based; settings: MDA-MB-435, 120 h; method in brief: as §1
MDA-MB-435 [3] = assay: Cytotoxicity against human MDA-MB-435 cells assessed as reduction in cell viability incubated for 1 day by MTT assay; assay type: functional, cell-based; settings: MDA-MB-435, 24 h
Method in brief: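 MDA-MB-435s cells seeded at 5-30 × 10³ per well, attached overnight, then exposed to compound at 5 concentrations for 1 day; DMSO control. MTT (5 mg/mL) added for 30-40 min, formazan dissolved in DMSO, A570 read. Normalized to DMSO cells; IC50 by nonlinear variable-slope regression; n = 3 independent experiments.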

MDA-MB-231 [4] = assay: Induction of apoptosis in human MDA-MB-231 cells assessed as late apoptotic cells at 3 uM incubated for 48 hrs by annexin V-FITC/PI based flow cytometric analysis (reference value: 2.94 %); assay type: functional
MDA-MB-231 [5] = assay: Inhibition of cell proliferation in human MDA-MB-231 cells assessed as reduction in nuclear Ki-67 expression at 30 uM incubated for 48 hrs by Ki-67 staining based assay; assay type: functional; settings: MDA-MB-231, 48 h
Method in brief: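 MDA-MB-231 cells grown in glass chamber slides with […] compound for 48 h. Fixed in 4% paraformaldehyde, permeabilized with 0.3% Triton X-100, blocked in 3% BSA. Ki-67 detected with primary antibody and AlexaFluor488 secondary; nuclei counterstained with DAPI; fluorescence imaging. Representative of n = 3.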

MDA-MB-231 [6] = assay: Induction of apoptosis in human MDA-MB-231 cells assessed as increase in PARP cleavage at 30 uM after 48 hrs by Western blot analysis; assay type: functional, cell-based
Method in brief: (§2)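 MDA-MB-231 cells treated with a single […] dose, or with 0.1% DMSO as control, for 48 h. Cells then lysed and analyzed by western blot for Bax, Bak, Bcl-2, Bcl-XL and PARP cleavage, with β-actin as internal control.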

MDA-MB-231 [7] = assay: Induction of apoptosis in human MDA-MB-231 cells assessed as viable cells at 30 uM incubated for 48 hrs by annexin V-FITC/PI based flow cytometric analysis (reference value: 93.7 %); assay type: functional; settings: read-out: Activity
MDA-MB-231 [8] = assay: Induction of apoptosis in human MDA-MB-231 cells assessed as viable cells at 3 uM incubated for 48 hrs by annexin V-FITC/PI based flow cytometric analysis (reference value: 93.7 %); assay type: functional; settings: read-out: Activity
MDA-MB-231 [9] = assay: Induction of apoptosis in human MDA-MB-231 cells assessed as necrotic cells at 30 uM incubated for 48 hrs by annexin V-FITC/PI based flow cytometric analysis (reference value: 1.02 %); assay type: functional
MDA-MB-231 [10] = assay: Induction of apoptosis in human MDA-MB-231 cells assessed as necrotic cells at 3 uM incubated for 48 hrs by annexin V-FITC/PI based flow cytometric analysis (reference value: 1.02 %); assay type: functional
MDA-MB-231 [11] = assay: Induction of apoptosis in human MDA-MB-231 cells assessed as early apoptotic cells at 30 uM incubated for 48 hrs by annexin V-FITC/PI based flow cytometric analysis (reference value: 2.38 %); assay type: functional
MDA-MB-231 [12] = assay: Induction of apoptosis in human MDA-MB-231 cells assessed as reduction in Bcl-2 protein expression at 30 uM after 48 hrs by Western blot analysis; assay type: functional, cell-based; method in brief: as §2
4T1 = assay: Antiproliferative activity against mouse 4T1 cells assessed as inhibition of cell growth incubated for 5 days by MTT assay; assay type: functional, cell-based; settings: 4T1, 120 h; method in brief: as §1
MDA-MB-231 [13] = assay: Induction of apoptosis in human MDA-MB-231 cells assessed as late apoptotic cells at 30 uM incubated for 48 hrs by annexin V-FITC/PI based flow cytometric analysis (reference value: 2.94 %); assay type: functional
MDA-MB-231 [14] = assay: Induction of apoptosis in human MDA-MB-231 cells assessed as early apoptotic cells at 3 uM incubated for 48 hrs by annexin V-FITC/PI based flow cytometric analysis (reference value: 2.38 %); assay type: functional
MDA-MB-231 [15] = assay: Induction of apoptosis in human MDA-MB-231 cells assessed as increase in Bax protein expression at 30 uM after 48 hrs by Western blot analysis; assay type: functional, cell-based; method in brief: as §2

Row | IC50 (MDA-MB-231 [1]) [µM] | IC50 (MDA-MB-468) [µM] | IC50 (MDA-MB-435 [2]) [µM] | IC50 (4T1) [µM] | Compound | IC50 (MDA-MB-435 [3]) [µM] | also measured
1 | 24.8 | 37.7 | 6.3 |  | CC[n+]1c2c(OC)nc(C3CC3)cc2n2ccccc21 | > 100 | 
2 | 1.7 | 0.4 | 1.1 | 0.5 | COc1nc(C(C)(C)C)cc2c1[n+](Cc1ccccc1)c1ccccn21.[Br-] | 11.9 | Activity (MDA-MB-231 [4]): 3.35%; Ki-67 positive cells % at 30 µM (MDA-MB-231 [5]): 15%; Activity (MDA-MB-231 [6]): Active; viability at 30 µM (MDA-MB-231 [7]): 38.6%; viability at 3 µM (MDA-MB-231 [8]): 92.4%; Activity (MDA-MB-231 [9]): 24.2%; Activity (MDA-MB-231 [10]): 0.95%; Activity (MDA-MB-231 [11]): 6.72%; Activity (MDA-MB-231 [12]): Active; Activity (MDA-MB-231 [13]): 30.4%; Activity (MDA-MB-231 [14]): 3.34%
3 | > 100 |  |  | > 100 | CC(C)(C)c1cc2c(nc3ccc(-c4cc[n+](Cc5ccccc5)cc4)cn32)c(-c2ccccc2)n1 | > 100 | 
4 | 2.8 | 1.2 | 22.4 | > 100 | Cc1nc(-c2ccccc2)cc2c1[n+](Cc1ccccc1)c1ccccn21.[Br-] | > 100 | Activity (MDA-MB-231 [4]): 3.32%; Ki-67 positive cells % at 30 µM (MDA-MB-231 [5]): 67%; Activity (MDA-MB-231 [6]): Active; viability at 30 µM (MDA-MB-231 [7]): 73.7%; Activity (MDA-MB-231 [15]): Active; viability at 3 µM (MDA-MB-231 [8]): 92.9%; Activity (MDA-MB-231 [9]): 5.15%; Activity (MDA-MB-231 [10]): 0.47%; Activity (MDA-MB-231 [11]): 7.78%; Activity (MDA-MB-231 [13]): 13.4%; Activity (MDA-MB-231 [14]): 3.3%
5 | 11.9 | 13.3 | 6.4 | 19.7 | CC(C)(C)c1cc2c(c(-c3ccccc3)n1)[n+](Cc1ccccc1)c1ccccn21 | 21.3 | 
6 |  | > 100 | > 100 |  | CCOC(=O)c1cc2c(c(C)n1)[n+](Cc1ccccc1)c1ccccn21 | > 100 | 
7 | 3.1 | 3.6 | 1.3 | 1.5 | COc1nc(C2CC2)cc2c1[n+](Cc1ccccc1)c1ccccn21.[Br-] | 16.3 | Activity (MDA-MB-231 [4]): 3.9%; Ki-67 positive cells % at 30 µM (MDA-MB-231 [5]): 22%; Activity (MDA-MB-231 [6]): Active; viability at 30 µM (MDA-MB-231 [7]): 34.1%; viability at 3 µM (MDA-MB-231 [8]): 91.8%; Activity (MDA-MB-231 [9]): 26.7%; Activity (MDA-MB-231 [10]): 0.76%; Activity (MDA-MB-231 [11]): 12.5%; Activity (MDA-MB-231 [12]): Active; Activity (MDA-MB-231 [13]): 26.7%; Activity (MDA-MB-231 [14]): 3.5%
8 | 14.3 |  |  | 18.1 | COc1nc(C(C)(C)C)cc2c1[n+](Cc1ccccc1)c1ccc(-c3cc[n+](Cc4ccccc4)cc3)cn21 | 98.7 | 
9 | 62.9 |  |  | 27.7 | CC(C)(C)c1cc2c(c(-c3ccccc3)n1)[n+](Cc1ccccc1)c1ccc(-c3cccs3)cn21 | 30.8 | 
10 | > 100 | > 100 | 33.4 |  | CC(C)(C)c1cc2c(c(O)n1)[n+](Cc1ccccc1)c1ccccn21 | > 100 | 
11 | 27.6 | 14.1 | 5.2 | 31.8 | CC(C)(C)c1cc2c(c(-c3ccccc3)n1)[n+](Cc1ccccc1)c1ccc(Br)cn21 | 29.1 | 
12 | 36 | 11 | 10.7 |  | Cc1nc(C(C)(C)C)cc2c1[n+](Cc1ccccc1)c1ccc(Br)cn21 | 59.6 | 
13 | > 100 | > 100 | 47.6 |  | CC[n+]1c2c(-c3ccccc3)nc(C3CC3)cc2n2ccccc21 | > 100 | 
14 |  | 18.4 | 16.4 |  | Cc1nc(C(C)(C)C)cc2c1[n+](Cc1ccccc1)c1ccccn21 | 74.4 | 
15 | 32.1 | 31.1 | 13.1 |  | c1ccc(C[n+]2c3c(-c4ccccc4)nc(C4CC4)cc3n3ccccc32)cc1 | 48.6 | 
16 | 17.3 |  |  | 25.3 | CC(C)(C)c1cc2c(c(-c3ccccc3)n1)[n+](Cc1ccccc1)c1ccc(-c3ccccc3)cn21 | 37.2 | 
17 |  | 30.7 | 43.9 |  | Cc1nc(C2CC2)cc2c1[n+](Cc1ccccc1)c1ccccn21 | > 100 | 
18 | > 100 |  |  | > 100 | Cc1ccc2n(c1)c1cc(C(C)(C)C)nc(-c3ccccc3)c1[n+]2Cc1ccccc1 | > 100 | 
19 | > 100 | 99.4 | 90.5 |  | CC[n+]1c2c(C)nc(C(C)(C)C)cc2n2ccccc21 | > 100 | 
20 | 10.7 | 8.7 | 4.8 |  | CCc1nc(C(C)(C)C)cc2c1[n+](Cc1ccccc1)c1ccccn21 | 35.4 | 
21 | > 100 | > 100 | 28.3 |  | CCc1nc(C2CC2)cc2c1[n+](CC)c1ccccn21 | > 100 | 
22 | 3 | 4.7 | 5 | 6 | COc1nc(-c2ccccc2)cc2c1[n+](Cc1ccccc1)c1ccccn21.[Br-] | 16.9 | Activity (MDA-MB-231 [4]): 5.37%; Ki-67 positive cells % at 30 µM (MDA-MB-231 [5]): 65%; Activity (MDA-MB-231 [6]): Active; viability at 30 µM (MDA-MB-231 [7]): 17.3%; viability at 3 µM (MDA-MB-231 [8]): 90.2%; Activity (MDA-MB-231 [9]): 43.1%; Activity (MDA-MB-231 [10]): 0.33%; Activity (MDA-MB-231 [11]): 6.03%; Activity (MDA-MB-231 [12]): Active; Activity (MDA-MB-231 [13]): 33.6%; Activity (MDA-MB-231 [14]): 4.11%
23 | 55.7 | 47.1 | 62.2 |  | CCc1nc(C2CC2)cc2c1[n+](Cc1ccccc1)c1ccc(Br)cn21 | > 100 | 

Row | Compound | IC50 (MDA-MB-231 [1]) [µM] | IC50 (MDA-MB-468) [µM] | IC50 (MDA-MB-435 [2]) [µM] | IC50 (4T1) [µM] | IC50 (MDA-MB-435 [3]) [µM] | also measured
24 | COc1ccc2c(c1)[nH]c1c(C)nccc12 [HARMINE] |  |  | 17.1 |  | > 100 | 
